Measurements published in ChEMBL document CHEMBL1152278, “Discovery of ligands for a novel target, the human telomerase RNA, based on flexible-target virtual screening and NMR” (J Med Chem, 2008).
pKd: −log10 of the molar value.

Assay: Binding affinity to human telomerase P2b RNA by […]
Outline: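 hTR-P2b RNA made by in vitro T7 polymerase transcription from a synthetic DNA template. Titration was at 50 μM RNA in 20 mM sodium phosphate pH 6.7, 50 mM NaCl, 90/10% H₂O/D₂O, 15 °C, with ligand added stepwise. Kd was fitted from 800 MHz imino-proton chemical shifts under a fast-exchange model.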

pKd | Structure (SMILES)
3.51 | N#Cc1ccc2c(c1)N(CCCN1CCN(CCO)CC1)c1ccccc1S2
2.96 | C[n+]1ccc(Nc2ccc(NC(=O)c3ccc(N)cc3)cc2)cc1
2.96 | OCCOCCN1CCN(CCCN2c3ccccc3Sc3ccc(C(F)(F)F)cc32)CC1
3.35 | CN1CCN(CCCN2c3ccccc3Sc3ccc(S(=O)(=O)N(C)C)cc32)CC1 [THIOPROPERAZINE]
3.24 | C[n+]1ccc(Nc2ccc(NC(=O)c3ccc(N)cc3[N+](=O)[O-])cc2)cc1
4.08 | CCN(CC)Cc1cc(Nc2c3ccccc3nc3c4ccccc4n(C)c23)ccc1O
2.82 | CN1CCN2c3ncccc3Cc3ccccc3C2C1 (stereo not given) [MIRTAZAPINE]
2.96 | CN(C)CCCN1c2ccccc2[C@H]2C[C@H]2c2ccccc21
3.74 | Nc1ccc(NC(=O)c2ccc(N)cc2)cc1
2.82 | O=C(c1ccc(O)cc1)c1ccc(O)cc1
